High-throughput results deposited in PubChem BioAssay by The Scripps Research Institute Molecular Screening Center.
NPY1 pot ag: human NPY-Y1 potentiation or agonism, primary screen. NPY-Y1 expressing cells, potentiator/agonist activation. activation, % at 3.6 µM. hit rate 0.37% among 220,000; in the data active means activation above about 33%, passing the limit was not always enough;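 further: cells stimulated with NPY at EC10 then isoproterenol at EC100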
NPY-Y2 antag: antagonists of human neuropeptide Y receptor Y2; P49146; NPY-Y2 expressing cells, antagonist mode; inhibition, % at 2.7 µM; hit rate 0.99% among 140,000; in the data active means inhibition above about 17%
Target sequence (P49146 whole entry, looked up): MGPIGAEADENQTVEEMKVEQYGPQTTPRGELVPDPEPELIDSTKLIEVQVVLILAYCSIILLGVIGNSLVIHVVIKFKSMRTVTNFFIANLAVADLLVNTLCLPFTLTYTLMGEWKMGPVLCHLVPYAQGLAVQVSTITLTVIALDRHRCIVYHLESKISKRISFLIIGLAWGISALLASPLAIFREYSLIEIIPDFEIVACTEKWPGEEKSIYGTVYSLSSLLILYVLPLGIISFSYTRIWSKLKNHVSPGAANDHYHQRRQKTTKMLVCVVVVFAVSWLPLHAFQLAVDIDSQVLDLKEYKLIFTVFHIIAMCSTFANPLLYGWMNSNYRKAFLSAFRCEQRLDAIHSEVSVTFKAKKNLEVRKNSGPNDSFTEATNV
NPY-Y2 PAM-ag: potentiates or activates human NPY-Y2 receptor; cells expressing NPY-Y2, potentiator/agonist read-out; activation, % at 3.6 µM; hit rate 0.45% among 220,000; AID 1359; in the data active means activation above about 27%;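 further: cells stimulated with NPY near EC25 plus isoproterenol at EC100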
NPY-Y1 antag: antagonists of human neuropeptide Y receptor Y1; inhibition, % at 3.6 µM; hit rate 1% among 200,000; HEK293-CNG Y1 cells, membrane potential fluorescence; NPY at EC95, then isoproterenol;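 active means inhibition above the campaign mean inhibition of all tested compounds plus 3 SD, cut at about 20% in these data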
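Material: HEK293 cells co-expressing NPY Y1 receptor and cyclic-nucleotide gated channel. Timing: compound incubation 1 h at room temperature, readout 45 min post-stimulation. Signal: fluorescence, membrane potential probe.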
Hits are given with their value; n = inactive; x = no result given. Most compounds without a hit are left out; they make up all but 1.8% or so of the library.

SMILES	NPY1 pot ag	NPY-Y2 antag	NPY-Y2 PAM-ag	NPY-Y1 antag
Cc1ccc(-c2nn3c(C)nnc3c3ccccc23)cc1S(=O)(=O)NCCO	n	x	n	n
CC1=NN(C(C#N)c2c(C)nn(Cc3ccccc3)c2C)C(C)(C)C1 (stereo not given)	n	x	n	n
COc1ccc(-c2cc(C(F)(F)F)nc(SCC(=O)Nc3cc(C)on3)n2)cc1OC	n	22	n	n
O=C1c2ccccc2C(=O)N1CCCCN(C(=O)c1cc([N+](=O)[O-])cc([N+](=O)[O-])c1)c1ccc(Cl)cc1	n	n	n	n
CCN(CC)CCn1c(=N)n(CCOc2ccccc2)c2ccccc21	n	35	n	30
COc1ccc(-c2nc(C#N)c(NCc3ccc(F)cc3)o2)cc1OC	n	24	n	24
CCCn1c(=O)c2ccccc2n2c(SCc3cc(=O)n4ccsc4n3)nnc12	n	n	n	21.4
N#CCC(=O)Nc1ncc(Cc2ccccc2Cl)s1	n	x	n	n
O=C(Nc1ncc2c(n1)-c1ccccc1CC2)c1cccc(Cl)c1	n	24.7	n	34.0
COC(=O)c1[nH]c(C)c(/C(O)=C2\C(=O)C(=O)N(CCN3CCOCC3)C2c2ccco2)c1C (stereo not given)	n	x	n	x
CC(C)CC(NC(=O)CNC(=O)C1O[C@@H]2OC(C)(C)O[C@@H]2[C@H]2OC(C)(C)O[C@@H]12)C(=O)O (stereo not given in full)	n	x	n	n
CN(C)S(=O)(=O)c1ccc(C(=O)Nc2nnc(SCc3cccc(F)c3)s2)cc1	n	n	n	n
O=S(=O)(c1ccc(F)cc1)N1CCN(Cc2ccccn2)CC1	n	x	n	n
C=CCc1ccccc1OCC(O)CN1CCN(CCN2C(=O)c3cccc4cccc(c34)C2=O)CC1 (stereo not given)	53.9	n	45.3	n
O=C(CCc1ccccc1)Nc1c(F)c(F)c(F)c(F)c1F	n	n	n	33.2
Cc1ccc(OCC(O)CN2CCN(CC(O)COC(C)C)CC2)c(C(C)(C)C)c1 (stereo not given)	96	n	93	n
Cc1ccc2oc(C(=O)NCc3ccc4c(c3)OCO4)c(C)c2c1	n	n	n	n
CS(=O)(=O)NN1C(=O)c2ccccc2NC1c1cccs1 (stereo not given)	n	x	n	n
CC(C)CC(=O)Nc1ccc(-c2nc3ccccc3c(=O)[nH]2)cc1	n	n	n	n
Cc1ccc(-c2nc(=S)c3c(n2Cc2ccco2)CCCC3)cc1	n	n	n	21
CCOC(=O)Nc1nc(-c2ccccc2)c(C(=O)c2ccc(Cl)cc2)s1	n	20	n	40
COc1ccc2[nH]c3nc(SCc4nnc(-c5ccc(C)cc5)o4)nnc3c2c1	n	n	n	n
CCCCNC(=O)c1onc(CSc2ccc(C)c(C)c2)c1C(=O)O	n	n	n	n
O=C(NCCc1c[nH]c2ccccc12)[C@@H]1C[C@H]1[C@@H](NP(=O)(c1ccccc1)c1ccccc1)c1ccccc1	n	n	n	n
COc1cccc2oc(-c3ccco3)cc(=O)c12	n	n	n	n
SMILES	NPY1 pot ag	NPY-Y2 antag	NPY-Y2 PAM-ag	NPY-Y1 antag
O=C(NCC1CCCO1)c1cc(-c2ccco2)nc2ccccc12 (stereo not given)	n	n	n	n
C=CC[n+]1c(-c2ccc(OCC)cc2)csc1NNC(=O)Nc1ccccc1	95	n	81	n
Cc1ccccc1NC(=O)C(c1ccccc1)C1CCCC1 (stereo not given)	n	23	n	26
CC1CC(C)CN(C(=O)c2ccc3c(c2NCCO)C(=O)c2ccccc2C3=O)C1 (stereo not given)	55.3	n	48.6	n
Cc1ccc(C(C)C)c(OCC(O)CN2CC(C)OC(C)C2)c1 (stereo not given)	93	n	92	n
COC(=O)/C(=N/Nc1ccccc1)N1CCCc2ccccc21	n	22	n	29
Cc1cc(NC(=O)CSc2nnc(C3CC3)n2N)c([N+](=O)[O-])cc1C	n	x	n	n
O=C1c2ccccc2C(=O)N1CCCCN(C(=O)c1ccc([N+](=O)[O-])cc1)c1ccc(Cl)cc1	67	n	95	n
O=C(Nc1ccc2ccccc2c1)C(c1ccccc1)C1CCCC1 (stereo not given)	n	22	n	33
CCNC(=O)COC(=O)c1csc2c1CCCC2	n	n	n	n
CCCCC(C)(O)C/C=C/[C@H]1[C@H](O)CC(=O)[C@@H]1CCCCCCC(=O)OC (stereo not given in full)	n	93.2	n	106.4
CCOc1cc(N2CCOCC2)c(OCC)cc1NC(=O)COc1ccc2ccc(=O)oc2c1	n	n	n	n
N=c1n(CCN2CCCCC2)c2ccccc2n1CC(O)COc1ccccc1 (stereo not given)	n	60	n	49
COc1ccc(/C=N/NC(=O)CC(=O)NC2CCCCC2)cc1	n	x	n	n
CCOCCn1c(SC(C)C(C)=O)nc2c1c(=O)[nH]c(=O)n2C (stereo not given)	n	x	n	x
CN(CCO)c1cc(NCCCN2CCC(Cc3ccccc3)CC2)c2nonc2c1[N+](=O)[O-]	51	x	29	n
Cc1ccc(C)c(N2CCN(c3nc4ccccc4c(=O)n3Cc3ccccc3)CC2)c1	n	28.1	n	30.1
O=S1(=O)C=CC(c2ccccc2)C1 (stereo not given)	n	x	n	x
Cc1ccc(S(=O)(=O)N(Cc2ccc(Cl)cc2)c2ccccc2C(=O)NCc2ccco2)cc1	n	32	n	29
Cc1cc(OCC(O)CNC(C)(C)C)ccc1Cl (stereo not given)	110	x	102	n
CCOC(=O)C(C)(C)N(Cc1ccc(Cl)cc1)S(=O)(=O)c1ccc(Cl)c([N+](=O)[O-])c1	65	n	66	n
CCOC(=O)Cc1csc(NC(=O)CSc2nc(-c3ccccc3)c(C#N)c(=O)[nH]2)n1	n	x	n	20.7
COC(=O)COc1ccc(NS(=O)(=O)c2cccc([N+](=O)[O-])c2)cc1	35.4	x	48.2	n
N=c1c2c(-c3ccccc3)c(-c3ccccc3)oc2ncn1CCCN1CCOCC1	n	27	n	21
Nc1c(C(=O)c2ccccc2)sc2snc(SCC(=O)c3ccccc3)c12	n	n	n	n
SMILES	NPY1 pot ag	NPY-Y2 antag	NPY-Y2 PAM-ag	NPY-Y1 antag
Cc1ccccc1NC(=O)/C(=C/c1ccccc1)c1ccccc1	n	18	n	21
COc1cc(-c2cn(S(=O)(=O)c3cccc4nsnc34)nc2N)cc(OC)c1OC	n	18	n	23
COc1ccc(C2c3c(-c4cc(Cl)c(C)cc4O)n[nH]c3C(=O)N2Cc2cccnc2)cc1OC (stereo not given)	n	55.3	n	44.7
Clc1ccc(-c2nc(C3CCCCC3)no2)cc1	n	x	n	n
CCC(C)NS(=O)(=O)c1ccc(S(=O)(=O)N(CCc2ccc(OC)c(OC)c2)Cc2cccs2)cc1 (stereo not given)	n	31	n	35
NC(N)=NS(=O)(=O)c1ccc(NC(=S)NC(=O)c2sc3ccccc3c2Cl)cc1	n	n	n	n
